Bioassay records deposited in PubChem BioAssay by several laboratories.
NR2E3 ag-1: inhibitors of NR2E3-RetCOR corepressor binding, primary screen, NR2E3 agonist project, biochemical, TR-FRET, GST-NR2E3, biotin-RetCOR; AID 2300, 2010; hit rate 0.12% among 320,000; inhibition of corepressor binding, % at 4.78 µM; Photoreceptor-specific nuclear receptor (Homo sapiens), Q9Y5X4; 1536-well;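 active = percent inhibition above the cutoff of mean plus 3 SD of all tested compounds, set per screening campaign, cut at about 20% in these data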;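 note: 0% = DMSO wells and 100% = biotin wells as full block of FRET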
Target sequence (Q9Y5X4 whole entry, looked up): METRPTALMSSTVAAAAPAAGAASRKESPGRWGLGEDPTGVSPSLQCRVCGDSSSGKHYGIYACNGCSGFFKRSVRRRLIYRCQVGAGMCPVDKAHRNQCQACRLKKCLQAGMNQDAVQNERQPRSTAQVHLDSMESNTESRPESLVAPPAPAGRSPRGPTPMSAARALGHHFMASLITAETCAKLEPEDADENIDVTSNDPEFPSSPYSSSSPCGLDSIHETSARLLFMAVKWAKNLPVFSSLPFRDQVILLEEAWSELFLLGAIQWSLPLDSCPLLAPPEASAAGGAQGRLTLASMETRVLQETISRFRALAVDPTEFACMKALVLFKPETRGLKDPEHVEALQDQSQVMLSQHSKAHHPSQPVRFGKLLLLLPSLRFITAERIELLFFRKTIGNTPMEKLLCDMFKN
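System: GST-NR2E3 and biotin-RetCOR proteins; probe or stimulus: 7 nM biotin-RetCOR; doses: compound at 4.8 µM, single dose; schedule: Compound–protein incubation for 5 h at 4 °C; detection: time-resolved FRET; read-out: percent inhibition; controls: biotin wells as high control, 0.6% DMSO wells as low control; format: 1536-well plates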
NR2E3 ag-2: NR2E3 agonists in two-hybrid cells, primary screen, cell-based, luminescence, CHO-S, Gal4-NCOR/VP16-NR2E3 | hit rate 0.35% among 360,000 | Photoreceptor-specific nuclear receptor (Homo sapiens), Q9Y5X4 | inhibition of corepressor binding, % at 3.98 µM | luciferase | AID 602229, 2012;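 active = inhibition above the mean of all tested compounds plus 3 SD, cut at about 70% in these data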;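 note: 0% = DMSO with NR2E3 transfected cells and 100% = cells lacking NR2E3 construct; higher means lower luciferase signal from less NR2E3 corepressor binding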
Vif imaging: HIV Vif self-association inhibitors, primary screen, imaging, HEK293T, single point | HEK293T cells, Vif self-association by quenched fluorescence, 24 h | inhibition, % at 7.49 µM | hit rate 0.35% among 340,000; in the data active = inhibition above about 50%, passing the limit was not always enough
DAGLB inh: DAGLB lipase inhibitors, primary screen, biochemical, fluorescence, HTS | hit rate 0.059% among 340,000 | AID 504411, 2011 | Diacylglycerol lipase-beta (Homo sapiens), Q8NCG7 | inhibition, % at 5.17 µM | HEK293T DAGLB membrane lysate, EnzChek fluorogenic substrate; in the data active = inhibition above about 34%;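 note: 0% = enzyme with vehicle and 100% = wells lacking enzyme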
MT1-MMP act inh: blockers of MT1-MMP proenzyme processing, primary screen, HT1080 RFP-PRO-GFP cells, GFP/RFP fluorescence. Matrix metalloproteinase-14 (Homo sapiens), P50281. GFP/RFP ratio fluorescence, overnight; percent of plate control window, DMSO zero. GFP/RFP ratio change, % at 20 µM. hit rate 0.061% among 360,000. AID 651647, 2012;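 active = GFP/RFP ratio change of at least 30% with cell ATP level not reduced by more than half and red fluorescence within 50% of control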
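Material: RFP-PRO-GFP reporter HT1080 cells. Dosing: single-point 20 µM compound, 1% DMSO. Controls: DMSO and RFP-L50D-GFP cell wells. Timing: cells overnight before dosing, compound overnight, 37 °C, 5% CO2. Measure: GFP/RFP fluorescence ratio.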
core dimer inh: inhibitors of HCV core protein dimerization, primary screen, biochemical, TR-FRET, high-throughput. TR-FRET GST/Flag-core106 dimerization, 1536-well. hit rate 0.33% among 300,000. inhibition, % at 5 µM. AID 1899, 2009;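 active = inhibition above the mean of all tested compounds plus 3 SD, set per screening campaign, cut at about 45% in these data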
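System – GST-tagged and Flag-tagged HCV core protein residues 1-106 · Repeats – one well for each compound · Technique – TR-FRET 671 and 617 nm emission · Doses – one concentration, 5 µM, in 0.5% DMSO · Times – 4 h, 22.5 °C incubation · Also added – Eu donor and XL665 acceptor anti-tag antibodies · Measure – percent inhibition of core106 dimerization signal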
NR2E3 ag confirm: NR2E3 agonists, confirmation, biochemical, TR-FRET | shares compounds with NR2E3 ag-1 | cell-free NR2E3 corepressor release, 5 h | activation (reported as inhibition), % at 3.98 µM | hit rate 39% among 360 | AID 2379, 2010; in the data active = activation above about 20%
PPARg-NCOR2 ag: agonists of PPARg-NCOR2 corepressor interaction, counter-screen for NR2E3 agonist project, biochemical, TR-FRET; AID 504787, 2011; hit rate 45% among 360; shares compounds with NR2E3 ag-1; TR-FRET PPARg-NCOR2 coregulator interaction; inhibition, % at 3.98 µM; in the data active = inhibition above about 20%;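 note: 0% = DMSO vehicle and 100% = wells without protein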
Numbers without * were called inactive; . = not tested or not shown. Most compounds without a hit are left out; they make up all but 1.1% or so of the library.

SMILES	NR2E3 ag-1	NR2E3 ag-2	Vif imaging	DAGLB inh	MT1-MMP act inh	core dimer inh	NR2E3 ag confirm	PPARg-NCOR2 ag
Cc1cc(C(=O)OCC(=O)c2ccc(Br)s2)no1	25*	-10	.	-1	2	44	6	14
COc1ccc(NC(=O)C2CCN(S(=O)(=O)c3cccc4nonc34)CC2)cc1	4	-4	33	-2	-2	14	.	.
COC(=O)c1cc2sc(Cl)cc2n1Cc1nc(-c2ccccc2)oc1C	25*	2	-4	-5	0	3	-4	-8
COc1ccccc1NC(=O)N1CCC(NC(=O)C2CCCCC2)CC1	32*	-8	3	1	0	2	-12	-4
N#CC1=C(N)SC(N)=C(C#N)C1c1c(Cl)cccc1Cl	40*	-7	-2	-5	-53	29	3	26*
CC(Sc1cnc2ccccc2n1)C(=O)O (stereo unspecified)	30*	-5	6	2	3	6	6	9
Cc1ccc(NC(=O)C2CCN(S(=O)(=O)c3c(C)noc3/C=C/c3ccco3)CC2)nc1	3	9	-6	-16	-12	8	.	.
CC1C=CC(C)C(C(=O)c2ccccc2)C1C(=O)c1ccccc1 (stereo unspecified)	.	14	-1	-16	-4	.	.	.
CC(=O)Nc1ccc(-c2ccnc3c2CC(C(=O)NCC2CCOCC2)O3)cc1 (stereo unspecified)	.	2	3	.	-4	.	.	.
Cc1ccc(C(=O)C2=C(O)C(=O)N(Cc3cccnc3)C2c2ccc(Br)cc2)o1 (stereo unspecified)	21*	16	-7	4	-2	-2	22*	18
CCN(C(=O)CSc1nnc(NCc2ccccc2)s1)C1CCS(=O)(=O)C1 (stereo unspecified)	-3	-8	-17	1	3	-5	.	.
CCc1cc2cc(C(=O)Nc3ccc(C)cc3)sc2s1	33*	1	.	-14	3	52*	20*	23*
N#Cc1c(NC(=O)c2ccc(Br)o2)n(-c2ccccc2)c2nc3ccccc3nc12	24*	2	12	4	-125	21	38*	54*
N#Cc1c(-c2ccco2)nc(SCc2ccc(F)cc2)[nH]c1=O	40*	27	31	12	-8	9	10	59*
CCOC(=O)C1(C)CCN1C(=O)c1cccc2ccccc12 (stereo unspecified)	.	12	.	.	2	.	.	.
Cc1ccc(C2C(C#N)=C(N)SC(N)=C2C#N)o1	32*	.	.	.	.	46*	24*	35*
COC(=O)[C@]12CCCCC=C1N(CCc1ccc(OC)c(OC)c1)C(=O)[C@H](CC(=O)NCC1CCCCC1)C2	.	.	.	.	-5	.	.	.
CC(C)(CC(=O)O)CC(=O)N1CCN(c2nc3ccc(Cl)cc3s2)CC1	-1	14	6	0	8	2	.	.
O=S(=O)(Nc1cc2nc3ccccc3nc2n1Cc1ccccc1)c1ccc(Cl)cc1	33*	-31	.	12	-62	5	5	1
CC1(Cc2ccc(C(F)(F)F)o2)C(=O)Nc2cc(-c3ccc(F)cc3F)ccc21 (stereo unspecified)	.	-20	.	.	-4	.	.	.
